Results reported in ChEMBL document CHEMBL1938393, “Multiparameter exploration of piperazine derivatives as δ-opioid receptor agonists for CNS indications” (Bioorg Med Chem Lett, 2012).

Columns and labels:
HEK293 = assay: Selectivity ratio of IC50 for mu-opioid receptor overexpressed in human HEK293 cells to IC50 for delta-opioid receptor overexpressed in human HEK293 cells; type: cell-based
[1] = Intrinsic clearance in human liver microsomes; type: ADME, Microsome; conditions: read-out: CLH
[2] = target: Delta-type opioid receptor (Homo sapiens, UniProt P41143); assay: Displacement of [I125]deltorphin from delta-opioid receptor overexpressed in human HEK293 cells; type: cell-based
Chain of Delta-type opioid receptor (P41143 whole entry): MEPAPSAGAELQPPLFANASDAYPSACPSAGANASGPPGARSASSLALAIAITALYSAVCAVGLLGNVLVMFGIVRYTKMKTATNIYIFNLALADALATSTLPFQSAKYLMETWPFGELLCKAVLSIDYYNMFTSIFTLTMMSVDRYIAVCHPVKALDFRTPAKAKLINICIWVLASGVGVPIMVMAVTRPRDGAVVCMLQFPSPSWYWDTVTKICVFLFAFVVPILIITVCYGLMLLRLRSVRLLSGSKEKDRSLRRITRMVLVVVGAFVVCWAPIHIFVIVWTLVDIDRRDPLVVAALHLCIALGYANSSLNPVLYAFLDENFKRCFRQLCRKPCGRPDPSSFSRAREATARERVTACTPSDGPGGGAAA

[3] = target: Voltage-gated inwardly rectifying potassium channel KCNH2 (Homo sapiens, UniProt Q12809); assay: Inhibition of human Erg
Chain of Voltage-gated inwardly rectifying potassium channel KCNH2 (Q12809 whole entry): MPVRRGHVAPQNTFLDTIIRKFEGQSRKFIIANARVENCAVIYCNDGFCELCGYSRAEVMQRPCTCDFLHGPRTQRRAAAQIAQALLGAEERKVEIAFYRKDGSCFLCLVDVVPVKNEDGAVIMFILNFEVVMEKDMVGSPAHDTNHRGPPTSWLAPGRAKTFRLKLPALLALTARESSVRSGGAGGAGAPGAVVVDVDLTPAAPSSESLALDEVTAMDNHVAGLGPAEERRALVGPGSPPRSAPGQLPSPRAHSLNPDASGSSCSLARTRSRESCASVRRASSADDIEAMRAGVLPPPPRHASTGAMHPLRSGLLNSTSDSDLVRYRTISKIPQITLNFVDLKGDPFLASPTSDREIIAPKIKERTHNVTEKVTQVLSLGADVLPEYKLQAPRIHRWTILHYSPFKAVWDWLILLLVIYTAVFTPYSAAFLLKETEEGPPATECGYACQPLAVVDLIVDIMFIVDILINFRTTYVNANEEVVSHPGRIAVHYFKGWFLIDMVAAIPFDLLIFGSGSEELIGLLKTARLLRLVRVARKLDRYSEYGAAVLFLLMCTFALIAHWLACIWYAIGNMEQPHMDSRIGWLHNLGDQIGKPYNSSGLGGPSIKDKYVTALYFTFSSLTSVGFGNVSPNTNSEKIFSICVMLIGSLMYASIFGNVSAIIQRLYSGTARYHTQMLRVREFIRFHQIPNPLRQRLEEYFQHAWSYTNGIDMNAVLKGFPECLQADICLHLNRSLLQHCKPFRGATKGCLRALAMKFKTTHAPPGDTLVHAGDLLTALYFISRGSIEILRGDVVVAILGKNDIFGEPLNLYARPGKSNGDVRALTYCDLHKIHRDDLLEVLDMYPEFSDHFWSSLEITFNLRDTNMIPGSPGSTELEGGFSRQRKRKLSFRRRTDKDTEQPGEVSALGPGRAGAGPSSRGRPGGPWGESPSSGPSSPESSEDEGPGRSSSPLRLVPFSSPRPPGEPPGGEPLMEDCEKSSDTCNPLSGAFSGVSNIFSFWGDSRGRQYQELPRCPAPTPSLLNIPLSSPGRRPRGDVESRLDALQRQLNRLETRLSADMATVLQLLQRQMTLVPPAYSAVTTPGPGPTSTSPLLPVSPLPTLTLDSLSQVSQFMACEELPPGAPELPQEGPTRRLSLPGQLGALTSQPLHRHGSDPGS

MDR1 (P-gp), human = assay: Apparent permeability across apical to basolateral side in MDCK cells transfected with human MDR1 gene; type: ADME, cell-based, Canis lupus familiaris; conditions: dog
How it was run: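 Transport assay on MDCK cell monolayers transfected with the human MDR1 gene; flux measured in the apical-to-basolateral direction.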

| Compound | Ratio IC50 (HEK293) | microsomal CLint [1] [µL/min/mg] | IC50 [2] [nM] | IC50 [3] [nM] | Papp A→B (MDR1 (P-gp), human) [nm/s] |
| --- | --- | --- | --- | --- | --- |
| CN(CCO)C(=O)c1ccc([C@H](c2cccc(NC(=O)C3CC3)c2)N2CCN(Cc3ccc(F)cc3)CC2)cc1 | 11000 | 36 | 0.27 | 15000 | < 1 |
| CCN(CC)C(=O)c1ccc([C@H](c2cccc(NC(=O)OC)c2)N2CCN(Cc3cccnc3)CC2)cc1 | – | 110 | – | – | 3 |
| CCN(C)C(=O)c1ccc([C@H](c2cccnc2)N2CCN(Cc3cscn3)CC2)cc1 | – | 40 | 4.7 | – | < 1 |
| CCOC(=O)Nc1ccccc1[C@@H](c1ccc(C(=O)N(CC)CC)cc1)N1CCN(Cc2ccccn2)CC1 | > 6000 | 650 | 1.4 | 9900 | 4.3 |
| O=C(Nc1cccc([C@@H](c2ccc(C(=O)N3CCC3)cc2)N2CCN(Cc3ccc(F)cc3)CC2)c1)C1CC1 | 480 | 49 | 0.9 | 3600 | < 1 |
| CCOC(=O)Nc1cccc([C@@H](c2ccc(C(=O)N3CCC3)cc2)N2CCN(Cc3cccnc3)CC2)c1 | > 2200 | 53 | 4.1 | 11000 | 1.8 |
| CCN(CC)C(=O)c1ccc([C@H](c2cccc(NC(=O)C3CC3)c2)N2CCN(Cc3ccccn3)CC2)cc1 | > 120000 | 260 | 0.068 | 20000 | – |
| CCN(C)C(=O)c1ccc([C@H](c2cccc(NC(=O)C3CCC3)c2)N2CCN(Cc3cccnc3)CC2)cc1 | > 1500 | 85 | 6.6 | 28000 | < 1 |
| CCOC(=O)Nc1ccccc1[C@@H](c1ccc(C(=O)N(CC)CC)cc1)N1CCN(Cc2cscn2)CC1 | – | 430 | – | – | < 1 |
| CCN(C)C(=O)c1ccc([C@H](c2ccccn2)N2CCN(Cc3ccccn3)CC2)cc1 | > 1900 | 20 | 5.2 | > 33000 | 2.5 |
| CCN(C)C(=O)c1ccc([C@H](c2cccc(NC(=O)C3CC3)c2)N2CCN(Cc3nc(C)cs3)CC2)cc1 | < 100 | 160 | > 100 | 18000 | – |
| CCN(CC)C(=O)c1ccc([C@H](c2cccc(NC(=O)OC)c2)N2CCN(Cc3cncs3)CC2)cc1 | – | 100 | 0.35 | – | 2.2 |
| CCN(C)C(=O)c1ccc([C@H](c2cccc(NC(=O)OC)c2)N2CCN(Cc3cscn3)CC2)cc1 | 15000 | 38 | 0.094 | 17000 | 1.2 |
| CCOC(=O)Nc1cccc([C@@H](c2ccc(C(=O)N(C)CC)cc2)N2CCN(Cc3nc[nH]c3C)CC2)c1 | 14000 | 17 | 0.26 | > 33000 | < 1 |
| CCN(C)C(=O)c1ccc([C@H](c2cccc(NC(=O)C3CC3)c2)N2CCN(CCCOC)CC2)cc1 | 33 | < 4 | 23 | 13000 | – |
| CCN(CC)C(=O)c1ccc([C@H](c2cccc(NC(=O)C3CC3)c2)N2CCN(Cc3ccc(F)cc3)CC2)cc1 | 5200 | 150 | 0.29 | 11000 | < 1 |
| CCN(C)C(=O)c1ccc([C@H](c2cccnc2)N2CCN(Cc3ccccn3)CC2)cc1 | > 5100 | 33 | 2 | 13000 | 1.2 |
| CCOC(=O)Nc1cccc([C@@H](c2ccc(C(=O)N(CC)CC)cc2)N2CCN(Cc3cscn3)CC2)c1 | 6200 | 210 | 0.071 | 5400 | < 1 |
| CCOC(=O)Nc1ccc([C@@H](c2ccc(C(=O)N(CC)CC)cc2)N2CCN(Cc3cscn3)CC2)cc1 | 2700 | 21 | 1.3 | 7300 | 1.3 |
| CCN(CC)C(=O)c1ccc([C@H](c2cccc(NC(=O)C3CC3)c2)N2CCN(CCOC)CC2)cc1 | > 9400 | 26 | 1.1 | > 30000 | < 1 |
| CCOC(=O)Nc1cccc([C@@H](c2ccc(C(=O)N(C)CC)cc2)N2CCN(Cc3c[nH]c(C)n3)CC2)c1 | > 12000 | < 4 | 0.7 | > 33000 | < 1 |
